What was measured:
A549 = assay: Cytotoxicity against human A549 cells after 72 hrs by MTT assay; format: functional, cell-based; conditions: A549, 72 h
How it was run: (§1)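 Antiproliferative screen on cancer lines PC3, DU145, SKOV3 and A549 and on normal human WI-38 fibroblasts. Paclitaxel was the positive control and DMSO the negative control. IC50 in μM reported as the mean of duplicate measurements.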

PC-3 = assay: Cytotoxicity against human PC3 cells after 72 hrs by MTT assay; format: functional, cell-based; conditions: PC-3, 72 h; how it was run: as §1
WI-38 = assay: Cytotoxicity against human WI38 cells after 72 hrs by MTT assay; format: cell-based; conditions: WI-38, 72 h; how it was run: as §1
DU-145 = assay: Cytotoxicity against human DU145 cells after 72 hrs by MTT assay; format: functional, cell-based; conditions: DU-145, 72 h; how it was run: as §1
SK-OV-3 = assay: Cytotoxicity against human SKOV3 cells after 72 hrs by MTT assay; format: functional, cell-based; conditions: SK-OV-3, 72 h; how it was run: as §1

Compound | IC50 (A549) [µM] | IC50 (PC-3) [µM] | IC50 (WI-38) [µM] | IC50 (DU-145) [µM] | IC50 (SK-OV-3) [µM]
C=CC(=C)CC[C@]1(C)[C@H]2C[C@@H](OC(C)=O)C[C@@H]3[C@H](OC(C)=O)O[C@H](OC(C)=O)[C@@]32CC[C@@H]1C (relative stereo) | 66.2 | 36.1 | 56.9 | 20 | 38.2
C=CC(=C)CC[C@]1(C)[C@H]2C[C@H](OC(C)=O)C=C3[C@@H](OCC)O[C@H](OC(C)=O)[C@@]32[C@H](OC)C[C@@H]1C | 45.2 | 46.4 | 57.6 | 51.7 | 99.8
C=CC(=C)CC[C@]1(C)[C@H]2C[C@@H](O)C[C@@H]3[C@H](OC(=O)CCC)O[C@H](OC(C)=O)[C@@]32CC[C@@H]1C (relative stereo) | 16.2 | 6.3 | 21.1 | 5.8 | 10.2
C=CC(=C)CC[C@]1(C)[C@H]2C[C@H](O)C[C@@H]3[C@H](OC(=O)CCC)O[C@H](OC(C)=O)[C@@]32CC[C@@H]1C | 13.9 | 7.2 | 58.1 | 67.2 | 25.3
C=CC(=C)CC[C@]1(C)[C@H]2C[C@H](OC(=O)C(C)CC)C=C3[C@H](OC(C)=O)O[C@H](OC(C)=O)[C@@]32[C@H](O)C[C@@H]1C (relative stereo) | 5.7 | 4.5 | 9.8 | 4.3 | 5.1
C=CC(=C)CC[C@]1(C)[C@H]2C[C@H](OC(=O)C(C)CC)C=C3[C@H](OC(C)=O)O[C@@H](OC(C)=O)[C@@]32[C@H](OC)C[C@@H]1C (relative stereo) | 7.9 | 5.6 | 13.3 | 4.8 | 7.2
C=CC(=C)CC[C@]1(C)[C@H]2C[C@H]3C[C@@H]4[C@H](OC(C)=O)O[C@H](O3)[C@@]42CC[C@@H]1C | 19.7 | 6.2 | 41 | 13.3 | 30.6
CC(=O)O[C@H]1C(=O)[C@@]2(C)[C@H]([C@H](OC(=O)c3ccccc3)[C@]3(O)C[C@H](OC(=O)[C@H](O)[C@@H](NC(=O)c4ccccc4)c4ccccc4)C(C)=C1C3(C)C)[C@]1(OC(C)=O)CO[C@@H]1C[C@@H]2O [PACLITAXEL] | – | 0.02 | 0.05 | 0.04 | –
C=CC(=C)CC[C@]1(C)[C@H]2CC(=O)C=C3[C@H](OC(C)=O)O[C@H](OC(C)=O)[C@@]32[C@H](OC)C[C@@H]1C (relative stereo) | 13.3 | 6.5 | 20.3 | 5.6 | 17.6
C=CC(=C)CC[C@]1(C)[C@H]2C[C@H](OC(=O)C(C)CC)C=C3[C@@H](OCC)O[C@H](OC(C)=O)[C@@]32[C@H](O)C[C@@H]1C (relative stereo) | 49.8 | 46.9 | 60.2 | 14.8 | 15.3
C=CC(=C)CC[C@]1(C)[C@H]2C[C@@H](OC(C)=O)C=C3[C@H](OC(C)=O)O[C@H](OC(C)=O)[C@@]32[C@H](OC)C[C@@H]1C | 7.1 | 4.7 | 13.3 | 4.3 | 6.2
C=CC(=C)CC[C@]1(C)[C@H](C)CC[C@@]23[C@@H](OC(C)=O)O[C@H](OC(C)=O)[C@@H]2C[C@H](O)C[C@@H]13 (relative stereo) | 15.2 | 8.2 | 26.3 | 6.6 | 17.9
C=CC(=C)CC[C@]1(C)[C@H]2C[C@@H](OC(C)=O)C=C3[C@@H](OCC)O[C@H](OC(C)=O)[C@@]32[C@H](OC)C[C@@H]1C (relative stereo) | 53.3 | 34.2 | 55.7 | 47.2 | 35.9
C=C(C)[C@@H](C)C[C@@H](O)[C@@H](C)[C@H]1CC[C@@]2(C)[C@@H]3CCC4=C(C[C@]35O[C@@H]5C[C@]12C)C(=O)C=CC4(C)C (relative stereo) | 37.7 | 22.5 | 78.4 | 26.1 | 73.8
C=CC(=C)CC[C@]1(C)[C@H]2C[C@H]3C[C@@H]4[C@@H](OC(C)=O)O[C@H](O3)[C@@]42CC[C@@H]1C | 24 | 5.6 | 51 | 14.1 | 36.2
C=CC(=C)CC[C@]1(C)[C@H]2CC(=O)C=C3[C@H](OC(=O)CCC)O[C@H](OC(C)=O)[C@@]32[C@H](OC)C[C@@H]1C (relative stereo) | 11.3 | 4.6 | 14.8 | 7.2 | 7.2
C=CC(=C)CC[C@]1(C)[C@H]2C[C@H](OC(=O)C(C)CC)C=C3[C@H](OC(=O)CCC)O[C@H](OC(C)=O)[C@@]32[C@H](O)C[C@@H]1C (stereo partly drawn) [CASEAMEMBRIN A] | 15.7 | 10.5 | 19.6 | 5 | 8.7
